# PMI activator: activators of human phosphomannose isomerase | purified human PMI, coupled resazurin fluorescence, 20 min; stronger effect = higher value; 1 = vehicle control, 0 substrate-free wells | activation factor at 20 µM | actives 0.005% (n = 190,000) | AID 1214;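 active = activation factor of 2 or more at 20 µM, relative to plate controls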
# TNAP inh hi DEA: TNAP (human) inhibition, high acceptor; P05186; purified TNAP, CDP-star luminescence, 1 M DEA; inhibition, % at 20 µM; actives 0.03% (n = 200,000);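 active = over 50% inhibition of tissue-nonspecific alkaline phosphatase at 20 µM in the single-dose screen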;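 also: plate controls were DMSO wells for no effect and EDTA-quenched wells as full inhibition for full effect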
# Target sequence (P05186 whole entry, looked up): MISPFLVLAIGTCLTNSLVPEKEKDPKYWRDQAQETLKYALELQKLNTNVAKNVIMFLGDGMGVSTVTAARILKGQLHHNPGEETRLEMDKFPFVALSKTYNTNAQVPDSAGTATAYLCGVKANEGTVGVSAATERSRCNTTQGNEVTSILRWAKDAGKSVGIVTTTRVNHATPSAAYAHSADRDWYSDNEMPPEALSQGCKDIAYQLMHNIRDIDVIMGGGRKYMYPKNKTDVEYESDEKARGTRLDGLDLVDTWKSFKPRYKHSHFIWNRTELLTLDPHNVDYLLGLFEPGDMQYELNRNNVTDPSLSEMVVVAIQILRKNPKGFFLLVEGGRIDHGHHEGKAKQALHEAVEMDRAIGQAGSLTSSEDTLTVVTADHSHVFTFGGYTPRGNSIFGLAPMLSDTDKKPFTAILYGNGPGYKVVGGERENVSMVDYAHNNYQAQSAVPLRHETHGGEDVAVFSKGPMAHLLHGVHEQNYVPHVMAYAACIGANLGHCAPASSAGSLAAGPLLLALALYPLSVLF
# TNAP inh noacc: inhibitors of human TNAP without phosphate acceptor. actives 0.26% (n = 200,000). AID 1012. purified TNAP, CDP-star luminescence, 30 min. P05186. inhibition, % at 20 µM;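 active = tissue-nonspecific alkaline phosphatase inhibition above about 50% at 20 µM in the single-dose screen, limit read from the data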;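 also: 0% = DMSO negative control and 100% = EDTA positive control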
# PMI act hi M6P: PMI (human) activation, high substrate | P34949 | coupled PMI enzyme assay, resazurin fluorescence, 20 min; stronger effect = higher value; 1 = untreated enzyme, 0 = substrate-free blank | activation factor at 20 µM | actives 0.34% (n = 190,000) | AID 1216;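 active = activation factor of 2 or more at 20 µM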
#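 Material: human phosphomannose isomerase with PGI, G6PDH, diaphorase coupling enzymes / Reagent: Man-6-P substrate 1.0 mM / Dosing: single compound dose of 20 µM, 1% DMSO final / Incubation: enzyme reaction with compound 20 min at room temperature / Signal: resorufin fluorescence (Ex 544/Em 590 nm) from resazurin via diaphorase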
# TNAP act hiacc: increases human TNAP activity under high phosphate acceptor concentration. P05186. purified TNAP, CDP-star luminescence, 1 M DEA, 30 min; stronger effect = higher value; 0 = EDTA background, 1 = DMSO-only activity. activation factor at 20 µM. 200,000 tested, under 10 active. AID 1136;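 active = activation factor at least 2 at 20 µM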
#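 Assay system: human TNAP; Input: enzyme diluted 1/800 final; Reagent: CDP-star luminogenic substrate at 100 µM final; Timing: 30 min, room temperature; Signal: luminescence; Evaluation: TNAP activation factor scaled between EDTA and DMSO control wells.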
# Numbers without * were called inactive. Only some compounds are listed: those with a hit (about 0.62% of all), similar ones and a draw of the others.
SMILES,PMI activator,TNAP inh hi DEA,TNAP inh noacc,PMI act hi M6P,TNAP act hiacc
CC(C)(C)c1cc(C(=O)NCCN2CCCC2)cc(C(C)(C)C)c1,1,-7.2,-18.9,1,1.1
C(#CCN1CCCC1)CC(c1ccccc1)c1ccccc1,1,-7.4,-12.3,1,1.1
CCOC(=O)C1=C(C)N(C)C(=O)NC1c1cc2c(cc1[N+](=O)[O-])OCO2 (centres undefined),0.6,5.0,-4.0,0.6,0.9
CCCN1C(=O)/C(=C\C=C2\N(CC)c3ccccc3C2(C)C)SC1=S,0.8,41.5,42.1,0.8,0.6
CCCCN1C(=O)C2(NNc3ccccc3O2)c2ccccc21 (centres undefined),1.6,5.4,-495.3,2.1*,0.9
COc1cc(OC)c(-c2c3cc(O)c(=O)cc-3oc3cc(O)c(O)cc23)cc1OC,0.3,21.7,-324.9,0.3,0.8
O=C(COc1ccccc1C(=O)N/N=C\c1ccc(O)c(O)c1)N/N=C/c1ccc(O)c(O)c1,0.4,59.9*,92.4*,0.8,0.4
C=CCn1c(O)c(N=Nc2ccccc2C)c2ccccc21,1.7,4.5,12.4,2.2*,1
CN(C)c1nc(N)nc(CSc2n[nH]c(-c3ccccc3)n2)n1,1,-0.4,67.8*,0.9,1
O=C(O)CCNC(=O)c1ccc(NC(=O)Cc2ccc(Cl)cc2)cc1,1.1,0.4,-10.8,1.1,1
O=C(CSc1n[nH]c(-c2ccccc2)n1)Nc1ncccn1,1.1,0.2,35.8,1,1
Cc1cc(/C=C2/C(=N)N3C(=NC2=O)SN=C3S(C)(=O)=O)c(C)n1-c1ccc(F)cc1,1.4,-3.1,-1.2,1.3,1
Cc1c(N/N=C(\C#N)C(=O)c2ccccc2)c(=O)n(-c2ccccc2)n1C,1.6,30.4,-79.6,2.1*,0.7
C/C(=N/NC(=O)C(=O)N/N=C(/C)c1ccccc1)c1ccccc1,1,-1.3,-58.4,0.9,1
COc1cc(-c2cc(=O)c3c(O)c(OC)c(OC)c(O)c3o2)ccc1O,0.6,5.4,64.3*,0.6,0.9
COc1ccc2nc(C)cc(SCC(=O)N/N=C/c3ccc(O)c(O)c3)c2c1,0.7,20.1,75.6*,1.1,0.8
O=c1c2c3c(sc2nc2n1CCCCC2)C(O)CCC3 (centres undefined),0.9,-6.1,-6.6,0.9,1.1
Nc1nc(Cl)cc(N2CCCC2)n1,0.7,-4.1,-8.0,0.5,1
Clc1cccc(N/N=C/c2ccc(N3CCOCC3)cc2)c1,1.4,-4.5,-8.8,2.3*,1
Cc1ccc(NC(=O)COC(=O)/C=C/c2ccc(Br)o2)cc1S(=O)(=O)N(C)C,1.5,1.4,-14.0,2.2*,1
CCN1CCN(C(=O)C(C)Nc2cc(Cl)c(OC)cc2OC)CC1 (centres undefined),0.7,-2.8,-6.1,0.3,1
C=CCNC(=O)/C(C#N)=C\c1cc(Cl)c(O)c(OCC)c1,0.8,16.1,14.8,0.6,0.8
O=C(NCCCN1CCOCC1)c1coc2ccccc2c1=O,1.1,-9.2,-5.5,1.1,1.1
CCOC(=O)C1(CCOC)CCN(C(C)CCc2ccc(OC)cc2)CC1 (centres undefined),1,-7.2,-6.8,1,1.1
CCn1cc(CNC(=S)Nc2cccc3ccccc23)cn1,1,-3.9,-8.2,1,1
SMILES,PMI activator,TNAP inh hi DEA,TNAP inh noacc,PMI act hi M6P,TNAP act hiacc
O=C(CSc1n[nH]c(-c2ccc(Cl)cc2Cl)n1)Nc1ccccn1,1,7.7,93.1*,1,0.9
CS(=O)(=O)N(CC(=O)Nc1ccc(S(=O)(=O)N2CCCC2)cc1)c1ccccc1,0.9,-6.3,-11.2,0.9,1.1
COc1ccc(-n2cc(-c3ccccc3)[nH]c2=S)cc1,0.9,-1.7,-16.5,1,1
C(=N\Nc1ccccn1)/c1ccc(N2CCOCC2)cc1,0.9,2.4,2.0,0.8,1
CC(=O)NNc1nc(-c2ccccc2)cs1,1.7,4.3,-4.2,2.4*,1
Cc1ccc2nc3sc(C(=O)N4CCOCC4)c(N)c3cc2c1,1.5,-3.5,0.8,2*,1
O=C(COC(=O)c1c2c(nc3ccccc13)CCN(Cc1ccccc1)C2)Nc1c(F)cccc1F,1.3,-2.5,-4.8,2*,1
COC(=O)c1ccc(CSc2n[nH]c(-c3ccccc3)n2)o1,1.1,1.6,70.0*,1,1
COC(=O)c1cccc(Cn2c(Cl)c(/C=N/Nc3ccccc3C)sc2=O)c1,1.5,-1.3,-7.2,2.5*,1

# Screening results: PubChem, Sanford-Burnham Center for Chemical Genomics
